Among the data in ChEMBL document CHEMBL2146466, “Evaluation of dimerization-inhibitory activities of cyclic peptides containing a β-hairpin loop sequence of the EGF receptor” (2012) are inhibition, cell proliferation (% of vehicle) and residual activity values, retold here.

By inhibition is commonly meant how much of the control response was suppressed. One may read the residual activity as the activity still measured, relative to the control.

Experiment [1] addresses Epidermal growth factor receptor (Homo sapiens) (UniProt P00533). Briefly: Inhibition of human recombinant EGF receptor autophosphorylation expressed in A431 cells at 1 nM after 5 mins by immunoblotting analysis. The format is cell-based. Particulars: A-431. In outline: (§1)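 A431 cells were seeded at 1×10^4/well, grown 4 days, then starved 24 h in serum-free medium with 1 mg/mL BSA. Cells were given peptide or PBS for 1 h at 37 °C, then 100 ng/mL human EGF for 5 min. Lysates in NP-40 buffer were diluted to 500 µg/mL protein and run on SDS-PAGE. Blots were probed with anti-EGFR pY1068, then stripped and re-probed for total EGFR. Mean of two independent experiments in duplicate.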
For orientation: Immunoblotting shows a protein as a band on a membrane.

Experiment [2] shares this target. Briefly: Inhibition of human recombinant EGF receptor autophosphorylation expressed in A431 cells at 10 uM after 5 mins by immunoblotting analysis. The format is cell-based. Particulars: A-431. Put shortly:
as §1

The test system of a further experiment is A-431. Briefly: Antiproliferative activity against human A431 cells at 10 uM after 3 days by WST-8 assay. Particulars: A-431, 72 h. The format is functional. In outline:
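A431 cells in DMEM with 10% FBS were seeded at 5×10^3 cells/well and grown 24 h at 37 °C, 5% CO₂. Peptide at 10 µM, or distilled water as the 100% growth control, was added and cells were re-incubated 24 h for three consecutive days. WST-8 was then added for 90 min and absorbance read at 450 nm (reference 655 nm). Six replicate wells, three independent repeats; mean ± SD.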
A general note: Tetrazolium dyes change colour on reduction, which living cells bring about.

The target of experiment [3] is Epidermal growth factor receptor (Homo sapiens) (UniProt P00533). Briefly: Human recombinant EGF receptor dimer amount expressed in A431 cells at 10 uM after 10 mins by immunoblotting analysis relative to control. Conditions: A-431.
Sequence of Epidermal growth factor receptor (Homo sapiens) (P00533 whole entry): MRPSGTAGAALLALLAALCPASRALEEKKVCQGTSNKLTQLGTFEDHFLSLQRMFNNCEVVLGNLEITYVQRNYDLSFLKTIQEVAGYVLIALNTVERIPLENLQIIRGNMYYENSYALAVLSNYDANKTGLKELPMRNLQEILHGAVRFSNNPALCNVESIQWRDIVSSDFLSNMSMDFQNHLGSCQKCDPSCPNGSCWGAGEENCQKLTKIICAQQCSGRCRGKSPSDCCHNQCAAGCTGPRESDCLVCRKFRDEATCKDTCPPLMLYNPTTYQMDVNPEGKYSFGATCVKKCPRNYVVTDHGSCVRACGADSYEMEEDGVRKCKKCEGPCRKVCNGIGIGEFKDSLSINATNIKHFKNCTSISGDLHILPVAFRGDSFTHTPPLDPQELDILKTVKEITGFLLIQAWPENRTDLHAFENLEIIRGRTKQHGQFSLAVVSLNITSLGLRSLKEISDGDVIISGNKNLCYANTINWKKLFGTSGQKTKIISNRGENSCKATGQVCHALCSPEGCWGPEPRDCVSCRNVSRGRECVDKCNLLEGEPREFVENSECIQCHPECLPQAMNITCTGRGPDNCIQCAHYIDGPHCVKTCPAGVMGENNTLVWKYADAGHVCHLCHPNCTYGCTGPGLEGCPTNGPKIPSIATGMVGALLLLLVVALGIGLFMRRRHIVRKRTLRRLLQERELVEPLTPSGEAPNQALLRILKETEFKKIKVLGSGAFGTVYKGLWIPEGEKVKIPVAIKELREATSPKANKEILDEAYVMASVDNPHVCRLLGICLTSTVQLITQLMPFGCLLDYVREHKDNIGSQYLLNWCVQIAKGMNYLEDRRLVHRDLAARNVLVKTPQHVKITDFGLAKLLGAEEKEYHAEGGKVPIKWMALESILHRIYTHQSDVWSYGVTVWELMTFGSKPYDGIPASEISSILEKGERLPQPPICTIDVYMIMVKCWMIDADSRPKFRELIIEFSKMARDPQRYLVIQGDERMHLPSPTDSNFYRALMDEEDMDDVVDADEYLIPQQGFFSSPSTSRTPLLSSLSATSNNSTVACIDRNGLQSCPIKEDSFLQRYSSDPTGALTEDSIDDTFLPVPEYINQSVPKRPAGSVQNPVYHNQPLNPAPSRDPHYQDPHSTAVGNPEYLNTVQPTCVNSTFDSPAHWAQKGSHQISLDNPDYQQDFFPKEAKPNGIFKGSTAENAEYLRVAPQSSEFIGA
Experiment [4] shares this target. Briefly: Inhibition of human recombinant EGF receptor dimerization expressed in A431 cells at 10 uM after 10 mins by immunoblotting analysis relative to CYNPTTYQMC
Particulars: A-431. The format is cell-based.

Each structure is given as a SMILES string. The source made the active and inactive calls. No cut-off for these calls is given here. Where a SMILES comes first, the peptide text is derived from it.

In the case of `CSCC[C@H]1NC(=O)[C@H](N)CSSC[C@H](C(=O)O)NC(=O)[C@@H](Cc2ccc(O)cc2)NC(=O)[C@@H](CC(N)=O)NC(=O)[C@H]2CCCN2C(=O)[C@@H]([C@H](C)O)NC(=O)[C@@H]([C@H](C)O)NC(=O)[C@@H](Cc2ccc(O)cc2)NC(=O)[C@@H](CCC(N)=O)NC1=O`, the results for the inhibition in experiment [1] and in experiment [2] were 45% and 70%, respectively. Moreover, the cell proliferation (% of vehicle) at 10 µM in the experiment on A-431 amounted to 81%. Further, the residual activity in experiment [3] is 68%.
With `CSCC[C@@H]1NC(=O)[C@H](CCC(N)=O)NC(=O)[C@H](Cc2ccc(O)cc2)NC(=O)[C@H]([C@@H](C)O)NC(=O)[C@H]([C@@H](C)O)NC(=O)[C@@H]2CCCN2C(=O)[C@H](CC(N)=O)NC(=O)[C@H](Cc2ccc(O)cc2)NC(=O)[C@@H](N)CSSC[C@@H](C(=O)O)NC1=O`, the inhibition result in experiment [2] was “Active”. The same molecule yielded a cell proliferation (% of vehicle) at 10 µM in the experiment on A-431 of 84%. In addition, the residual activity in experiment [3] came out at 69%.
Turning to `CSCC[C@H](NC(=O)[C@H](CCC(N)=O)NC(=O)[C@H](Cc1ccc(O)cc1)NC(=O)[C@@H]1CSSC[C@H](NC(=O)[C@H](Cc2ccc(O)cc2)NC(=O)[C@@H](N)CC(C)C)C(=O)N2CCC[C@H]2C(=O)N[C@@H]([C@@H](C)O)C(=O)N1)C(=O)N[C@@H](CC(=O)O)C(=O)O` (HELM PEPTIDE1{L.Y.C.P.T.C.Y.Q.M.D}$PEPTIDE1,PEPTIDE1,3:R3-6:R3$$$V2.0), the inhibition in experiment [4] was determined as 32%. For the same molecule, the residual activity in experiment [3] was found to be 90%.
